These results are taken from ChEMBL document CHEMBL4190216, “Asymmetric 1,5-diarylpenta-1,4-dien-3-ones: Antiproliferative activity in prostate epithelial cell models and pharmacokinetic studies” (Eur J Med Chem, 2017).

pIC50: −log10 of the molar value.

Data set [1] relates to PC-3. Briefly: Antiproliferative activity against human PC3 cells assessed as decrease in cell viability after 3 days by WST assay. The class given is functional, cell-based. As to conditions: PC-3, 72 h. In outline:
(§1)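 Cells were seeded at 3,200 per well. PC-3 and LNCaP were grown in RPMI-1640 and DU-145 in EMEM, each with 10% FBS and 1% penicillin/streptomycin, at 37 °C and 5% CO2. Cells were exposed for 3 days to at least five concentrations, with DMSO as vehicle control. WST-1 reagent was then added for 3 h at 37 °C and absorbance read at 430 nm. IC50 came from linear inhibition, averaged over triplicates.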

Data set [2] relates to DU-145. Briefly: Antiproliferative activity against human DU145 cells assessed as decrease in cell viability after 3 days by WST assay. Type of data set: functional, cell-based. The note with it: DU-145, 72 h. Summed up: as §1
Data set [3] has as its system LNCaP. Briefly: Antiproliferative activity against human LNCAP cells assessed as decrease in cell viability after 3 days by WST assay. The class given is functional, cell-based. As to conditions: 72 h. In outline: as §1
Data set [4] deals with PC-3. Kind of data set: Potency index, ratio of curcumin IC50 to test compound IC50 for human PC3 cells. The class given is functional.
The subject of data set [5] is DU-145. Briefly: Potency index, ratio of curcumin IC50 to test compound IC50 for human DU145 cells. The class given is functional.
The subject of data set [6] is PWR-1E. Briefly: Antiproliferative activity against human PWR-1E cells expressing androgen receptor and PSA assessed as decrease in cell viability after 3 days by WST assay. The note with it: 72 h. The class given is functional, cell-based. Summed up: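 Non-malignant prostate epithelial PWR-1E (adenovirus 12/SV40-immortalized) was seeded at 5,000 per well. Cells were exposed for 3 days at 37 °C in a CO2 incubator to at least five concentrations, with DMSO as vehicle control. WST-1 reagent was then added for 3 h at 37 °C and absorbance read at 430 nm. IC50 came from linear inhibition, as the mean of triplicate determinations.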

For data set [7], the system named is PWR-1E. Briefly: Potency index, ratio of curcumin IC50 to test compound IC50 for human PWR-1E cells expressing androgen receptor and PSA. The class given is functional.
Data set [8] can be described thus: Antiproliferative activity against human LNCaP95 cells expressing androgen receptor splice variants assessed as decrease in cell viability after 5 days by trypan blue exclusion assay. The note with it: LNCaP-95, 120 h. Type of data set: functional, cell-based.
The next data set relates to VCaP. Briefly: Antiproliferative activity against human VCaP cells expressing androgen receptor splice variants assessed as decrease in cell viability after 5 days by trypan blue exclusion assay. The note with it: 120 h. The class given is functional, cell-based.
The subject of a further data set is CWR22R. Briefly: Antiproliferative activity against human 22Rv1 cells expressing androgen receptor splice variants assessed as decrease in cell viability after 5 days by trypan blue exclusion assay. The class given is functional, cell-based. As to conditions: 22Rv1, 120 h.
Data set [9] is described as follows: Plasma concentration in Sprague-Dawley rat at 10 mg/kg administered via oral gavage measured at 1 hr by HPLC-MS/MS analysis. The class given is ADME, organism-based.
Data set [10] in a line: Plasma concentration in Sprague-Dawley rat at 10 mg/kg administered via oral gavage measured at 3 hrs by HPLC-MS/MS analysis. Type of data set: ADME, organism-based.
Data set [11] is described as follows: Plasma concentration in Sprague-Dawley rat at 10 mg/kg administered via oral gavage measured at 6 hrs by HPLC-MS/MS analysis. Type of data set: ADME, organism-based.
Data set [12] in a line: Plasma concentration in Sprague-Dawley rat at 10 mg/kg administered via oral gavage measured after 1 day by HPLC-MS/MS analysis. Type of data set: ADME, organism-based.
The nature of data set [13]: Tmax in Sprague-Dawley rat at 10 mg/kg administered via oral gavage by HPLC-MS/MS analysis. As to conditions: in vivo. The class given is ADME, organism-based.
Data set [14] is described as follows: Cmax in Sprague-Dawley rat at 10 mg/kg administered via oral gavage by HPLC-MS/MS analysis. The class given is ADME, organism-based. Also noted: dose 10 mg/kg, route oral. As to conditions: in vivo.
The nature of data set [15]: AUC in Sprague-Dawley rat at 10 mg/kg administered via oral gavage by HPLC-MS/MS analysis. Type of data set: ADME, organism-based. As to conditions: in vivo.
For data set [16], the system named is Rattus norvegicus. Kind of data set: Acute toxicity in Sprague-Dawley rat assessed as mortality at 10 mg/kg administered via oral gavage after 72 hrs. Type of data set: organism-based. As to conditions: in vivo. Summed up:
(§2)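 Male Sprague-Dawley rats (250–300 g, n = 4) each received a single 10 mg/kg oral gavage dose. The vehicle was 5% DMSO, 40% polyethylene glycol 400 and 55% saline. Blood was drawn from the lateral tail vein at 1, 3, 6 and 24 h for plasma drug levels. Toxicity was scored as observed deaths after dosing.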

Data set [17] concerns LNCaP. Briefly: Potency index, ratio of curcumin IC50 to test compound IC50 for human LNCAP cells. Type of data set: functional.
In data set [18] the test system is Rattus norvegicus. Briefly: Acute toxicity in Sprague-Dawley rat at 10 mg/kg administered via oral gavage. Type of data set: organism-based. The note with it: in vivo. Summed up: as §2
Data set [19] in a line: Drug metabolism in human liver microsomes assessed as (1Z,4E)-1-(1-ethyl-1H-benzo[d]imidazol-2-yl)-1-hydroxy-5-(2-methyl-4-(trifluoromethyl)thiazol-5-yl)penta-1,4-dien-3-one formation at 10 mM after 60 mins by UHPLC analysis. Type of data set: ADME, microsome. In outline:
(§3)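 Pooled human liver microsomes in potassium phosphate buffer (pH 7.4) with NADPH solutions A and B were preincubated for 5 min at 37 °C. Compound was then added from a 10 mM stock (3 μL into 300 μL total) and incubated 60 min at 37 °C. Reactions were quenched with an equal volume of methanol and centrifuged (10,000 × g, 4 min, 4 °C). Supernatant went to UHPLC–high-resolution MS for metabolite identification.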

Data set [20] in a line: Drug metabolism in human liver microsomes assessed as (1Z,4E)-5-(1-ethyl-1H-benzo[d]imidazol-2-yl)-1-hydroxy-1-(2-methyl-4-(trifluoromethyl)thiazol-5-yl)penta-1,4-dien-3-one formation at 10 mM after 60 mins by UHPLC analysis. The class given is ADME, microsome. Summed up: as §3
The nature of data set [21]: Retention time of the compound. The class given is physicochemical.

With `CC(C)n1c(/C=C/C(=O)/C=C/c2ccccn2)nc2ccccc21`, the pIC50 with PC-3 [1] is 7.40; with DU-145 [2], 6.92; in the data set on LNCaP [3], 7.52; in the data set on PWR-1E [6], 8.00; in data set [8], 6.59; in the data set on VCaP it was 6.19. In the data set on CWR22R, the pIC50 is 6.35. The “Ratio IC50” value came out at 636 with PC-3 [4], 219 in the data set with DU-145 [5] and 885 in the data set with PWR-1E [7]. The concentration at 1 h in [9] was 0.823 µg/mL. Moreover, the concentration at 3 h in [10] was determined as 4.26 µg/mL. Besides, the concentration at 6 h in data set [11] was 0.456 µg/mL. Further, the concentration at 24 h in data set [12] turned out to be 0.103 µg/mL. Besides, in data set [13], the Tmax came out at 3 h. Also, the Cmax in data set [14] amounted to 13.5 µM. The same compound returned an AUC in data set [15] of 17.6 µg·h/mL. Moreover, the Activity entry in the data set on Rattus norvegicus [16] is listed as “Toxic”.

Consider `CCn1c(/C=C/C(=O)/C=C/c2sc(C)nc2C(F)(F)F)nc2ccccc21`, for which the pIC50 was 6.64 in the data set with PC-3 [1]; 6.30 in the data set with DU-145 [2]; 6.60 in the data set with LNCaP [3]; 7.10 in the data set with PWR-1E [6]; 6.42 in data set [8]; 5.85 with VCaP. Also, in the data set on CWR22R, the pIC50 was 6.66. Also, the “Ratio IC50” value turned out to be 110 in the data set with PC-3 [4], 53 in the data set on DU-145 [5] and 54 in the data set on LNCaP [17]. For the same compound, the concentration at 1 h in data set [9] was 0.112 µg/mL. The compound also gave a concentration at 3 h in data set [10] of 0.982 µg/mL. Besides, the concentration at 6 h in data set [11] was found to be 1.23 µg/mL. Moreover, the concentration at 24 h in data set [12] amounted to 0.314 µg/mL. For the same compound, the Tmax in [13] turned out to be 6 h. This compound had a Cmax in [14] of 3.25 µM. In data set [15], this compound displayed an AUC of 18.3 µg·h/mL. Further, the Activity result with Rattus norvegicus [18] was “Non-Toxic”. For the same compound, the Drug metabolism entry in data set [19] and in [20] was “Metabolite_Detected” each time. Further, the Retention_time in data set [21] is listed as 5.05 min.
